According to ChEMBL document CHEMBL2331438, “An efficient domino reaction in ionic liquid: synthesis and biological evaluation of some pyrano- and thiopyrano-fused heterocycles” (2013):
Values after ≈ are worked out from the molar mass of the structure shown.

Legend:
Escherichia coli = test: Antibacterial activity against Escherichia coli MTCC 443 after 24 hrs by broth microdilution method; format: functional; conditions: MTCC 443, 24 h
Streptococcus pneumoniae = test: Antibacterial activity against Streptococcus pneumoniae MTCC 1936 after 24 hrs by broth microdilution method; format: functional; conditions: MTCC 1936, 24 h
Bacillus subtilis = test: Antibacterial activity against Bacillus subtilis MTCC 441 after 24 hrs by broth microdilution method; format: functional; conditions: MTCC 441, 24 h
[1] = Antioxidant activity assessed as ascorbic acid equivalent ferric ion reducing activity per 100 gram at 200 ug/ml by FRAP assay; format: functional
Aspergillus fumigatus = test: Antifungal activity against Aspergillus fumigatus MTCC 3008 after 48 hrs by broth microdilution method; format: functional; conditions: MTCC 3008, 48 h
Vibrio cholerae = test: Antibacterial activity against Vibrio cholerae MTCC 3906 after 24 hrs by broth microdilution method; format: functional; conditions: MTCC 3906, 24 h
Candida albicans = test: Antifungal activity against Candida albicans MTCC 227 after 48 hrs by broth microdilution method; format: functional; conditions: MTCC 227, 48 h
[2] = system: Mycobacterium tuberculosis; test: Antimycobacterial activity against Mycobacterium tuberculosis H37Rv at 250 ug/ml; format: functional
Outline: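 M. tuberculosis H37Rv tested on L.J. (Löwenstein–Jensen) medium.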

Salmonella typhi = test: Antibacterial activity against Salmonella typhi MTCC 98 after 24 hrs by broth microdilution method; format: functional, Salmonella enterica subsp. enterica serovar Typhi; conditions: Salmonella enterica, MTCC 98, 24 h
Clostridium tetani = test: Antibacterial activity against Clostridium tetani MTCC 449 after 24 hrs by broth microdilution method; format: functional; conditions: MTCC 449, 24 h

SMILES | MIC (Escherichia coli) [µg/mL] | MIC (Streptococcus pneumoniae) [µg/mL] | MIC (Bacillus subtilis) [µg/mL] | Activity [1] [mmol] | MIC (Aspergillus fumigatus) [µg/mL] | MIC (Vibrio cholerae) [µg/mL] | MIC (Candida albicans) [µg/mL] | inhibition at 250 µg/mL [2] [%] | MIC (Salmonella typhi) [µg/mL] | MIC (Clostridium tetani) [µg/mL]
Cc1nn(-c2ccc([N+](=O)[O-])cc2)c2c1[C@@H]1c3c(ccc4c(C)cc(=O)oc34)OC[C@@H]1C(C)(C)O2 | 200 (≈ 422 µM) | 200 (≈ 422 µM) | 200 (≈ 422 µM) | 138 | 500 (≈ 1060 µM) | 200 (≈ 422 µM) | 250 (≈ 528 µM) | 88 | 125 (≈ 264 µM) | 200 (≈ 422 µM)
Cc1cc(=O)oc2c3c(ccc12)OC[C@@H]1COc2c(c(-c4ccccc4)nn2-c2ccccc2)[C@H]31 | 62.5 (≈ 135 µM) | 100 (≈ 216 µM) | 125 (≈ 270 µM) | 163 | 500 (≈ 1080 µM) | 100 (≈ 216 µM) | 500 (≈ 1080 µM) | 68 | 125 (≈ 270 µM) | 100 (≈ 216 µM)
Cc1nn(-c2ccc(Cl)c(Cl)c2)c2c1[C@@H]1c3c(ccc4c(C)cc(=O)oc34)OC[C@@H]1C(C)(C)O2 | 200 (≈ 402 µM) | 250 (≈ 503 µM) | 250 (≈ 503 µM) | 150 | 500 (≈ 1010 µM) | 125 (≈ 251 µM) | 200 (≈ 402 µM) | 70 | 250 (≈ 503 µM) | 250 (≈ 503 µM)
Cc1nn(-c2ccc([N+](=O)[O-])cc2)c2c1[C@@H]1c3cc4cccc(C)c4nc3SC[C@@H]1CO2 | 100 (≈ 225 µM) | 200 (≈ 450 µM) | 250 (≈ 562 µM) | 49.8 | > 1000 | 250 (≈ 562 µM) | > 1000 | 20 | 62.5 (≈ 141 µM) | 200 (≈ 450 µM)
Cc1nn(-c2cccc(Cl)c2)c2c1[C@@H]1c3c(ccc4c(C)cc(=O)oc34)OC[C@@H]1CO2 | 100 (≈ 230 µM) | 62.5 (≈ 144 µM) | 200 (≈ 460 µM) | 158 | 250 (≈ 575 µM) | 250 (≈ 575 µM) | 1000 (≈ 2300 µM) | 19 | 200 (≈ 460 µM) | 62.5 (≈ 144 µM)
c1ccc(-c2nn(-c3ccccc3)c3c2[C@@H]2c4cc5ccccc5nc4SC[C@@H]2CO3)cc1 | 100 (≈ 223 µM) | 250 (≈ 559 µM) | 200 (≈ 447 µM) | 105 | 250 (≈ 559 µM) | 250 (≈ 559 µM) | 500 (≈ 1120 µM) | 40 | 250 (≈ 559 µM) | 250 (≈ 559 µM)
Cc1nn(-c2ccc([N+](=O)[O-])cc2)c2c1[C@@H]1c3c(ccc4c(C)cc(=O)oc34)OC[C@@H]1CO2 | 125 (≈ 281 µM) | 250 (≈ 561 µM) | 200 (≈ 449 µM) | 163 | 250 (≈ 561 µM) | 250 (≈ 561 µM) | 1000 (≈ 2250 µM) | 79 | 200 (≈ 449 µM) | 250 (≈ 561 µM)
Cc1nn(-c2cc(Cl)ccc2Cl)c2c1[C@@H]1c3cc4cccc(C)c4nc3SC[C@@H]1CO2 | 62.5 (≈ 133 µM) | 250 (≈ 534 µM) | 100 (≈ 213 µM) | 129 | 1000 (≈ 2130 µM) | 100 (≈ 213 µM) | 1000 (≈ 2130 µM) | 49 | 200 (≈ 427 µM) | 100 (≈ 213 µM)
Cc1nn(-c2ccccc2)c2c1[C@@H]1c3cc4cccc(C)c4nc3SC[C@@H]1CO2 | 250 (≈ 626 µM) | 250 (≈ 626 µM) | 100 (≈ 250 µM) | 160 | 250 (≈ 626 µM) | 250 (≈ 626 µM) | 1000 (≈ 2500 µM) | 38 | 200 (≈ 501 µM) | 200 (≈ 501 µM)
Cc1nn(-c2cccc(Cl)c2)c2c1[C@@H]1c3cc4ccccc4nc3SC[C@@H]1CO2 | 62.5 (≈ 149 µM) | 250 (≈ 595 µM) | 200 (≈ 476 µM) | 128 | 1000 (≈ 2380 µM) | 200 (≈ 476 µM) | > 1000 | 61 | 100 (≈ 238 µM) | 125 (≈ 298 µM)
